Experimental data reported in ChEMBL document CHEMBL4145595, “Discovery of MK-8282 as a Potent G-Protein-Coupled Receptor 119 Agonist for the Treatment of Type 2 Diabetes” (ACS Med Chem Lett, 2018).
Converted amounts (≈) assume the structure as drawn. The source made the active and inactive calls. The calls are words filed in the database; no cut-off is given here.

Tests used:
[1] = molecular target: T1, Glucose-dependent insulinotropic receptor (Homo sapiens) (UniProt Q8TDV5); assay: (§1) Agonist activity at human GPR119 expressed in HEK293 cells assessed as increase in cAMP level after 30 mins by LANCE assay; format: functional, cell-based
T1 sequence (whole entry): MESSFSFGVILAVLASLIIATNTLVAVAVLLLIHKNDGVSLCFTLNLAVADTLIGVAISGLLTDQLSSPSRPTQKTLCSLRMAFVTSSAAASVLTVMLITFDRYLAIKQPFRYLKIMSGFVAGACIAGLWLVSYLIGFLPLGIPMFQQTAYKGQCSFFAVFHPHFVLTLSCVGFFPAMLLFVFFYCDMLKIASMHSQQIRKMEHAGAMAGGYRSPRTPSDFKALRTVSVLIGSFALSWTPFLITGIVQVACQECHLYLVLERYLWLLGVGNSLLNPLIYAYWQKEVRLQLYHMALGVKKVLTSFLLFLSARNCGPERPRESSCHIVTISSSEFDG

[2] = molecular target: T2, Glucose-dependent insulinotropic receptor (Homo sapiens, UniProt Q8TDV5); assay: as §1; format: functional, cell-based
T2 sequence (Q8TDV5 whole entry): T1 sequence (whole entry)

[3] = molecular target: T3, Glucose-dependent insulinotropic receptor (Mus musculus, UniProt Q7TQP3); assay: (§2) Agonist activity at mouse GPR119 assessed as increase in cAMP level; format: functional
T3 sequence (Q7TQP3 whole entry): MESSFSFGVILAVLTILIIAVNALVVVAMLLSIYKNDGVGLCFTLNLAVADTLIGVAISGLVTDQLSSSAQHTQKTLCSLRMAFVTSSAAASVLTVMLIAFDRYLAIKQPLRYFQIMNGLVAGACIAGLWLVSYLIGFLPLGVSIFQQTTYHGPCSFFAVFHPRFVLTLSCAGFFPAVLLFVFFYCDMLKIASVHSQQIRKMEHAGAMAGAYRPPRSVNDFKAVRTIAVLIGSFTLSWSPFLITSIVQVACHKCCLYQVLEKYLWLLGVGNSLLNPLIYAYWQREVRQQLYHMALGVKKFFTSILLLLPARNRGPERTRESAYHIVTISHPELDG

[4] = molecular target: T4, Glucose-dependent insulinotropic receptor (Mus musculus) (UniProt Q7TQP3); assay: as §2; format: functional
T4 sequence (whole entry): T3 sequence (Q7TQP3 whole entry)

Mus musculus [5] = assay: Glucose lowering effect in C57Bl/6NCrl mouse assessed as reduction in glucose level at 3 mg/kg, po administered via gavage pretreated for 30 mins followed by glucose-challenge measured after 20 mins by OGTT relative to control; format: functional; parameters: scale not given: the % may be the effect or the level left
Summary of the method: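 Overnight-fasted mice got compound or vehicle orally at 3 to 10 mg/kg. Glucose (3 g/kg po) was given 30 min post-dose. Blood glucose was read by hand-held glucometer before dosing, before glucose and 20 min after glucose. Glucose lowering (%) = [(1 − 20 min glucose of treated / 20 min glucose of vehicle) × 100].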

Rattus norvegicus = assay: Antidiabetic activity in Sprague-Dawley rat assessed as reduction in glucose excursion at 1 mg/kg, po pretreated followed by glucose challenge measured after 10 to 30 mins by OGTT; format: functional, organism-based
Summary of the method: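 Sprague-Dawley rats underwent an oral glucose tolerance test with glucose excursion measured. Sitagliptin was dosed at 1 mpk and agonist at 3 mpk, alone or co-administered.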

Mus musculus [6] = assay: Antidiabetic activity in C57Bl/6NCrl mouse assessed as increase in plasma GLP1 (7 to 36) amide levels at 3 mg/kg, po administered via gavage pretreated followed by glucose-challenge measured after 10 mins; format: functional, organism-based
[7] = Solubility of the compound at pH 7.4; format: physicochemical; details: buffer
[8] = Protein binding in mouse plasma at 10 uM; format: ADME, cell-free; details: read-out: PPB (converted)
[9] = Protein binding in human plasma at 10 uM; format: ADME, cell-free; details: read-out: PPB (converted)

Structure (SMILES) | %max [1] | EC50 [2] | EC50 [3] | %max [4] | Activity (Mus musculus [5]) | Activity (Rattus norvegicus) | Activity (Mus musculus [6]) | solubility [7] | fraction unbound at 10 µM [8] | fraction unbound at 10 µM [9]
COCC1(OC(=O)N2CC3COCC(C2)C3Oc2ncnc(Nc3ccc(C#N)cc3F)c2F)CC1 (stereo unspecified) | 62% | 49 nM | 312 nM | 70% | – | – | – | – | – | –
CC1(OC(=O)N2C[C@H]3COC[C@@H](C2)[C@@H]3Oc2ncnc(Nc3c(F)cccc3F)c2F)CC1 | 78% | 13 nM | 113 nM | 108% | 31% | – | – | – | – | –
CC1(OC(=O)N2CC3COCC(C2)C3Oc2ncnc(Nc3ccc(-n4cncn4)cc3F)c2F)CC1 (stereo unspecified) | 73% | 19 nM | 278 nM | 83% | 27% | – | – | – | – | –
CCC1(OC(=O)N2CC3COCC(C2)C3Oc2ncnc(Nc3ccc(C#N)cc3F)c2F)CC1 (stereo unspecified) | 89% | 6 nM | 43 nM | 90% | – | – | – | – | – | –
CC1(OC(=O)N2CC3COCC(C2)C3Oc2ncnc(Nc3ccc(C#N)cc3Cl)c2F)CCC1 (stereo unspecified) | 59% | 10 nM | 60 nM | 88% | – | – | – | – | – | –
CC1(OC(=O)N2CC3COCC(C2)C3Oc2ncnc(Oc3ccccc3F)c2F)CC1 (stereo unspecified) | 114% | 26 nM | 75 nM | 136% | 20% | – | – | – | – | –
N[C@@H](CC(=O)N1CCn2c(nnc2C(F)(F)F)C1)Cc1cc(F)c(F)cc1F | – | – | – | – | – | Active | Active | – | – | –
CC1(OC(=O)N2[C@H]3CC[C@H]2CC(Oc2ncnc(Nc4ccc(C#N)cc4Cl)c2F)C3)CC1 (stereo partly specified) | 79% | 3.5 nM | 67 nM | 42% | 17% | – | – | – | – | –
CC1(OC(=O)N2CC3COCC(C2)C3Oc2ncnc(Nc3ccc(F)cc3F)c2F)CC1 (stereo unspecified) | 94% | 15 nM | 44 nM | 73% | 27% | – | – | – | – | –
CC(C)COC(=O)N1[C@H]2CC[C@H]1CC(Oc1ncnc(Nc3ccc(C#N)cc3Cl)c1F)C2 (stereo partly specified) | 81% | 2.6 nM | 21 nM | 44% | inactive | – | – | – | – | –
N#Cc1ccc(Nc2ncnc(OC3C4COCC3CN(C(=O)OC3CCC3)C4)c2F)c(Cl)c1 (stereo unspecified) | 51% | 10 nM | 60 nM | 60% | – | – | – | – | – | –
N#Cc1ccc(Oc2ncnc(OC3C4COCC3CN(c3ncc(F)cn3)C4)c2C2CC2)c(Cl)c1 (stereo unspecified) | 56% | 212 nM | 248 nM | 100% | – | – | – | – | – | –
CC1(OC(=O)N2C[C@H]3COC[C@@H](C2)[C@@H]3Oc2ncnc(Nc3ccccc3F)c2F)CC1 | 78% | 6 nM | 25 nM | 76% | 21% | – | – | – | – | –
CC1(OC(=O)N2[C@H]3CC[C@H]2CC(Oc2ncnc(Nc4ccc(C#N)cc4Cl)c2F)C3)CCC1 (stereo partly specified) | 77% | 5.1 nM | 42 nM | 18% | inactive | – | – | – | – | –
CC1(COC(=O)N2CC3COCC(C2)C3Oc2ncnc(Nc3ccc(C#N)cc3Cl)c2F)COC1 (stereo unspecified) | 41% | 188 nM | 516 nM | 46% | – | – | – | – | – | –
Cc1c(Nc2ccc(C#N)cc2Cl)ncnc1OC1C[C@@H]2CC[C@@H](C1)N2S(=O)(=O)C1CC1 (stereo partly specified) | – | – | – | – | – | – | – | 0.17 µM (≈ 0.0806 µg/mL) | 0.007 | 0.001
COc1c(Nc2ccc(S(C)(=O)=O)cc2F)ncnc1OC1C[C@@H]2COC[C@@H](C1)N2C(=O)OC1(C)CC1 (stereo partly specified) | 73% | 97 nM | 0.427 nM | 79% | – | – | – | 17 µM (≈ 9.12 µg/mL) | 0.081 | 0.145
CC1(OC(=O)N2CC3COCC(C2)C3Oc2ncnc(Nc3cccnc3Cl)c2F)CC1 (stereo unspecified) | 63% | 17 nM | 58 nM | 84% | 26% | – | – | – | – | –
CC(C)OC(=O)N1[C@H]2CC[C@H]1CC(Oc1ncnc(Nc3ccc(C#N)cc3Cl)c1F)C2 (stereo partly specified) | 87% | 8 nM | 46 nM | 29% | inactive | – | – | – | – | –
